The entries come from a sample that favours hits as a whole.
UPR XBP1 act = adaptive UPR (XBP1) activation. activation, % at 20 µM. CHO-XBP1 luciferase reporter, IRE1-XBP1 UPR activation, luminescence; percent of tunicamycin response, DMSO as zero. actives 0.33% (n = 330,000). AID 463104;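 active = versus positive control, 20 µM dose yields 30% or more activation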;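 note: 100% = tunicamycin at 10 µg/mL and 0% = DMSO only wells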
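Material – CHO cell line with stable XBP1 luciferase reporter · Buffer or medium – F12 plus 10% FBS · Compound – single point, 20 µM final compound, 1% DMSO · Schedule – 16-18 h cell attachment at 37 °C, then 6 h compound exposure · Signal – Steady-Glo luminescence read · Benchmarks – high control tunicamycin 10 µg/mL final, low control DMSO vehicle only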
UPR CHOP act = activators of apoptotic arm of unfolded protein response (CHOP); CHO-CHOP luciferase reporter, UPR activation, luminescence; percent of tunicamycin response over DMSO baseline; activation, % at 10 µM; actives 0.34% (n = 330,000);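 active = at 10 µM dose, activation of 40% or more, normalized to positive control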;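 note: 100% = tunicamycin at 10 µg/mL and 0% = DMSO alone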
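Test system: CHO-CHOP cells, stable luciferase reporter of PERK-eIF2a-CHOP signalling | Quantity: 500 CHO-CHOP cells per well | Buffer or medium: F12 plus 10% serum | Compound dosing: 10 µM single point, 0.5% DMSO | Schedule: 6 h compound treatment, 37 °C | Signal: Luciferase luminescence | Control set: Tunicamycin high control, DMSO low control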
A1 inh = inhibitors of the anti-apoptotic protein A1, read as caspase activation. actives 0.066% (n = 330,000). AID 2462. caspase activation, % (concentration not given with the values). MEF A1-2A-BIM cells, Caspase-Glo 3/7 luminescence, 3 h; percent of clofoctol response, vehicle zero;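 active = over half of replicate activation scores above 10%, or exactly half above 10 with the replicate mean above 10; inconclusive = replicate mean below 10 yet half the replicates above 10; inactive = over half of replicates below 10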
CHOP inhibitor = inhibitors of CHOP induction in ER stress response | inhibition, % at 10 µM | CHO-K1 CHOP-promoter luciferase, tunicamycin-induced, 15-18 h | actives 3.8% (n = 220,000);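 active = compounds that reduced the stress-induced luciferase reporter signal by more than about 70% of percent inhibition, limit read from the data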;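 note: 0% = tunicamycin plus vehicle and 100% = wells without tunicamycin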
UPR XBP1 confirm = confirmation of adaptive unfolded protein response (XBP1) activators; CHO-XBP1 IRE1-XBP1 luciferase reporter, luminescence; activation, % at 20 µM; actives 63% (n = 1,000); shares compounds with UPR XBP1 act;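 active = reporter signal at least 30% of the positive control's activation in two or more of four replicate wells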;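 note: plate controls were DMSO negative control for no effect and tunicamycin 10 µg/mL positive control for full effect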
An asterisk follows results filed as active; ? = inconclusive; / = no result given.

SMILES	UPR XBP1 act	UPR CHOP act	A1 inh	CHOP inhibitor	UPR XBP1 confirm
CC1(C)Cc2c(c(N3CCOCC3)nc3sc4c(NCC5CCCO5)nnnc4c23)CS1 (configuration not stated)	33*	9	0	0	6
Cc1sc(NC(=O)c2ccco2)c(C(c2cccnc2)N2CCN(c3ccc(F)cc3)CC2)c1C (configuration not stated)	33*	17	0	/	18
O=C(Nc1cccnc1)c1sc(Nc2ccccc2F)nc1-c1ccccc1	38*	4	-1	-7	23
Cc1c(O)cc2c(c1O)C(=O)CC(c1ccccc1)O2 (configuration not stated)	121*	12	0	14	173*
O=C(N/N=C/c1c[nH]c2ccccc12)c1sc2ccccc2c1Cl	1	5	-1	-5	/
Cn1ncc(Cl)c1C(=O)N1CCN(c2ccc(F)cc2)CC1	0	0	0	/	/
CCOC(=O)/C(C#N)=C\c1ccc(OCC(=O)Nc2ccc(C)cc2C)c(OC)c1	37*	11	1	53	2
Cn1c(=O)c2c(nc(N3CCCCC3)n2C)n(C)c1=O	52*	-3	0	-26	0
N#CCn1c(Cc2ccccc2)nc2ccccc2c1=O	32*	1	1	/	0
O=C(/C=C/c1ccc(Cl)cc1)NC(=S)Nc1ccc(N2CCOCC2)c(Cl)c1	124*	25	1	41	126*
CCCCCCCCCCOC(=O)Cn1c(COc2cccc(C)c2)[n+](C)c2ccccc21	34*	5	-1	/	17
COc1cc(/C=N/NC(=O)c2sc3nc(C)cc(C)c3c2N)ccc1O	46*	1	0	59	16
CCOc1cc2c3c(c1)C(C)=CC(C)(C)N3C(=O)C2=O	41*	0	1	-17	32*
Cc1ccccc1OCC(O)CNC1CCC(NCC(O)COc2ccccc2C)CC1 (configuration not stated)	43*	56*	-1	/	11
COc1cnc(-c2ccccn2)nc1Oc1ccc(Cl)c2ccccc12	31*	28	-1	81*	24
CCCNC(=O)CSCc1nc(-c2ccc(SC)cc2)oc1C	-2	-5	-1	40	/
COc1cccc(OCCOc2ccccc2[N+](=O)[O-])c1	1	14	-3	/	/
CCN(CC(=O)Nc1c(F)cccc1F)C(=O)/C=C/c1ccc(OCC#N)c(OC)c1	-5	0	0	/	/
CSc1ccccc1NC(=O)c1cc(-c2cccnc2)nc2ccc(Br)cc12	32*	1	0	104*	66*
O=C(Nc1nnc(-c2ccc(Cl)cc2)o1)Nc1ccccc1Cl	0	3	-1	45	/
Cc1cc(C)cc(-n2nnnc2SCC(=O)Nc2nc(-c3ccc(Cl)cc3)cs2)c1	34*	0	-1	76*	15
COCCNc1nnc(SCC(=O)NC2CCCCC2)s1	/	/	0	/	/
Nn1c(SCc2ccc(C(=O)O)cc2)nnc1-c1ccc(Cl)cc1Cl	-4	3	0	/	/
O=S(=O)(c1cc(Cl)ccc1Br)N1CCCCC1	-1	0	2	55	/
O=C(Cc1ccccc1)c1c[nH]c(C(=O)C(Cl)(Cl)Cl)c1	39*	7	0	/	49*
SMILES	UPR XBP1 act	UPR CHOP act	A1 inh	CHOP inhibitor	UPR XBP1 confirm
O=C(CSc1ccc2nnc(-c3ccc(Cl)cc3)n2n1)N1CCCc2ccccc21	50*	3	0	23	18
Cc1ccc2c(c1)C(=O)C(=O)N2Cc1ccc(Cl)cc1	37*	5	?	/	30*
CN(C)S(=O)(=O)c1ccc(Cl)c(NC(=O)COC(=O)CN2C(=O)NC(C)(C)C2=O)c1	0	1	0	28	/
c1ccc(C2=Nn3c(nnc3-c3cc(-c4ccccc4)n[nH]3)SC2)cc1	26	7	-2	47	/
CCOc1cc(/C=N/NC(=O)Cn2nc([N+](=O)[O-])cc2C)cc(Br)c1OCc1ccccc1C	57*	17	1	60	80*
CCN(CC)C(=S)SCC(=O)Nc1nc(=O)c2ccccc2s1	2	3	1	-12	/
Cc1ccc(S(=O)(=O)N2c3ccccc3NC(=O)CC2C)cc1 (configuration not stated)	-1	1	0	9	/
CCCCn1c(N)c(N(CCOC)C(=O)c2ccc(NC3CC3)c([N+](=O)[O-])c2)c(=O)[nH]c1=O	1	0	0	/	/
CN(C)c1ccc(C=Nc2ccccc2C(N)=O)cc1	-4	-8	-7	-18	/
Cn1ccnc1Sc1cc(Cl)ccc1[N+](=O)[O-]	1	-1	0	11	/
Cc1nnc(N2C(=O)c3oc4ccccc4c(=O)c3C2c2ccco2)s1 (configuration not stated)	-3	-1	1	9	/
O=C(Cn1[nH]c(=O)c2ccccc2c1=O)OCC(=O)N1CCCc2ccccc21	0	1	1	14	/
O=c1[nH]c2cc3c(cc2cc1C(c1nnnn1Cc1ccccc1)N1CCN2CCCC2C1)OCCO3 (configuration not stated)	-4	2	/	0	/
COc1c(Cl)cc(Cl)cc1C(=O)Nc1ccc(C(=O)O)cc1	0	0	0	8	/
COC(=O)C1=C(C)N(Cc2ccccc2)C(=NCc2cccc(Cl)c2)N[C@H]1c1cccc(F)c1	45*	19	0	/	19
O=C([C@H](Cc1ccccc1)N1C(=O)c2ccccc2C1=O)N1CCOCC1	-2	0	0	/	/
CN(C)CCCn1cnc2c(c1=N)C(c1ccccc1)c1ccc3ccccc3c1O2 (configuration not stated)	32*	19	1	/	127*
Cc1ccc2nc(Nc3nc(-c4ccccc4)cc(=O)[nH]3)nc(C)c2c1	67*	5	0	48	72*
CCOC(=O)C1=C(C)N=c2s/c(=C3/C(=O)Nc4ccccc43)c(=O)n2C1c1ccc(C)cc1 (configuration not stated)	118*	2	1	47	69*
COC(=O)c1c(NC(=S)NN2CCN(C)CC2)sc2c1CCC(C)C2 (configuration not stated)	34*	10	1	64	20
Cc1ccc(C)c(NC(=O)C2CC=CCC2C(=O)O)c1 (configuration not stated)	1	-1	-1	20	/
COc1cccc(/C=C/C(=O)OCC(=O)N2CCCC2)c1OC	-1	3	0	/	/
O=C(N/N=C/C(Br)=C\c1ccccc1)c1n[nH]c2c1CCC2	35*	5	-2	/	36*

Screens (PubChem BioAssay)
